# Data as given in the RNAGym collection of RNA variant scans (doi:10.1126/science.aae0568).
# Variants at the floor of the assay were thinned out.
# B1: tRNA (parent)
# chain: GUUCCGUUGGCGUAAUGGUAACGCGUCUCCCUCCUAAGGAGAAGACUGCGGGUUCGAGUCCCGUACGGAACG
# Variants of: B1
# Test: yeast fitness relative to wild type (ratio to wild type); higher = fitter; tRNA-Arg(CCU), competitive growth, 37 C, YPD
# In short: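 Start and end populations of a pooled competition were compared by 100-nucleotide paired-end sequencing of gene amplicons. The Saccharomyces cerevisiae strains carried tRNA-Arg(CCU) gene variants at the native genomic locus, synthesised with a 3% per-site mutation rate at 69 sites, and competed in YPD at 37°C for 24 hours in six parallel replicates. Darwinian fitness relative to wild type was based on the change in genotype frequencies. Genotypes required ≥ 100 starting reads, and estimates < 0.5 were set to 0.5.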
row,Variant,yeast fitness
1,GUUCCGUUGGCGUAAUGGUUACCCGUCUCCCUCCGAAGGAGAAGACUGCGGGUUCGAGUCCCGUACGGAACG,0.643
2,GUUCCGUUGGCGUAAUGGUUACGCGUCUUCCUCCUAAGGAGAAGACUGGGGGUUAGAGUCCCGUAUGGAACG,≤ 0.5
3,GUUCCGUUGGCGUAAUGGUUACGCGUCUUCCUCCUAAGGAGAAGACUGGGGGUUAGAGUCCCGUACGCAACG,≤ 0.5
4,GUUCCGUUGGCGUAAUGGUUACGCGUCUCCCUCCUGAGGAGAAGACUGCGGGUUCGAGUCCCGUACGAAACG,0.574
5,GUUCCGUUGGCGUAAUGGUUACGCGUCUCCCUCCUAUGGACAAGAGUGCGGGUUCGAGUCCCGUACGGAACG,≤ 0.5
6,GUUCCGUUGGCGUAAUGGUUACGCGUGUACCUCCUAAGGAGAAGACUGCGGGUUCGAGUCCCGUGCGGAACG,≤ 0.5
7,GUUCCGUUGGCGUAAUGGUUACGCGUCUCCCUCCUAAGGAGAAGACUGCGGGUUCGAGUGUCGUACGGAACG,≤ 0.5
8,GUUCCGUUGGCGUAAUGGUUACGCGUCUCCCUCCUAAGGUGAACACUGCGGGGUCGAGUCCCGUACGGAACG,≤ 0.5
9,GUUCCGUUGGCGUAAUGGUUACGCGUCUCCCUCCUAAGGAGAAGUCUGCGGGUUCGAGUCCCGUACGGUACG,0.726
10,GUUCCGUUGGCGUAAUGGUUUCGCGUCUCCCUCGUAAGGAGAAGACUGCGGGUUCGAGUCCCCUACGGAACG,≤ 0.5
11,GUUCCGUUGGCGUAAUGGUUACGCGUCUCCCUCCUAAGGAGAAGACUGCGGGUUCGAGUACCGUACGGAACG,0.609
12,GUUCCGUUGGCGUAAUGGUUACGCGUCUCCCUCCUAGGGAGAAGACUGCGGGUUCGAGUCCCGUACGGAACG,0.892
13,GUUCCGUUGGCGUAAUGGUUACGCGUCUCUGUCCUAAGGAGAGAACAGGGGGUUCGAGUCCCGUACGGAACG,0.595
14,GUUCCGUUGGCGUAAUGGUUACGCGUCUCUCUCGUAAGGAGAAGACUGCGGGCUCGUGUCCCGUACCGAACG,≤ 0.5
15,GUUCCGUUGGCGUAAUGGUUACGCGUCUCCCUACUAAGGAGAAGACUGCGGGUUCGAGUCCCGUACGGAACG,0.653
16,GUUCCGUUGGCGUAAUGGUUACGCGUCUCCCUUCUAAGGAGAAGACUGCGGGUUCGAGUCCCGUACGGAACG,0.675
17,GUUCCGUUGGCGUAAUGGUUUCGCGUCUCCCUCCUAAGGAGAAGACUGCGGGUUCGAGUCCCGUACGGAACG,0.61
18,GUUCCGUUGGCGUAAUGGUUACGCGUCUUCCUCCUAAGGAGGAGACUGGGGGUUAGAGUCCCGUACGGAACG,≤ 0.5
19,GUUCCGUUGGCGUAAUGGUUACGCGUCUCCCUCCUAAGGAGAAGACUGCGGGUUCGAGUUCCGUACGGUACG,0.672

row,Variant,yeast fitness
1,GUUCCGUUGGCGUAAUGGUUACGUGUCUCCCUCCUAAGGAGUAGAAUGCGGGUUUGAGUCGCGUACGGAACG,0.518
2,GUUCCGUUGGCGUAAUGGUUACACGUCUCCCUCCUAAGGAGAAGACUGCGGGUUCGAGUCCCAUACGGAUCG,≤ 0.5
3,GUUCCGUUGGCGUAAUGGUUAGGCGUCUCCCUCCUAAGGAGAAGCCUGCGGGUUCGAGCCCCGUACGGAACG,0.651
4,GUUCCGUUGGCGUAAUGGUUACGCGUCUCUCUCCGUAGGAGAAGACUGCGGGUUCGAGUCCCGUACGGAACG,≤ 0.5
5,GUUCCGUUGGCGUAAUGGUUACGCGUCUCCCUCCUAAGGAGAACGCUGCGGGUUCGAGUCCCGUACGGAACG,0.596
6,GUUCCGUUGGCGUAAUGGUUAGGCGUCUCCCUCCUAAGGGGAAGACUGCCCGUUCAAGUCCCGUACGGAACG,≤ 0.5
7,GUUCCGUUGGCGUAAUGGUUACGCGUCUCCCUCCUAAGGAGAAGACUGCGGGUUCGAGUCCCGUACGGAGCG,0.918
8,GUUCCGUUGGCGUAAUGGUGACGCGUCUCCCUCCUAAGGAGAAGACUGCGGGCUCCAGUCCCGUACGGAACG,≤ 0.5
9,GUUCCGUUGGCGUAAUGGUUACGCCUCUCCCUCCUAAGGAGAAGACUGCGGGUUCGAGUCCCGUUCGGCACG,0.587
10,GUUCCGUUGGCGUAAUGGUUACGCGUCUCCUUCCUAAGGAGAAGACUGCGGGUUCGAGUCCCGUAAGGAACG,≤ 0.5
11,GUUCCGUUGGCGUAAUGGUUGCGCGUGUCCCUCCUAAGGAGAAGACUGCGGGUUCGAGUCCCGUACGGAACG,≤ 0.5
12,GUUCCGUUGGCGUAAUGGUUCCGCGUAUCCCUCCUAAGGAGAAGGCUGCGGGUUCGAGUCCCGUACGGAACG,≤ 0.5
13,GUUCCGUUGGCGUAAUGGUUACGCGUCUCACUCCUAAGGAGAAGACUGCGGGUUCGAGUCCCGUACGGAACG,0.795
14,GUUCCGUUGGCGUAAUGGUUACGCGUCUCCCUCCUAAGGAGUAGGCUGCGGGUUCGAGUCCCGUACGGAACG,0.532
15,GUUCCGUUGGCGUAAUGGUUACGCGUGUUCCUCCUAAGGAGAAGACUGCGGGUUCGAGUCCCGUACGGAACG,≤ 0.5
16,GUUCCGUUGGCGUAAUGGUUACGUGUCUCCCUCCUAAGGAGAAGACUGCGGGUUCGAGUCCCGUACGGAACG,0.841
17,GUUCCGUUGGCGUAAUGGUUACGCGUCUCCCUCCUGAAGUGGAGACUGCGGGUUCGAGUCCCGUACGGAACG,≤ 0.5
18,GUUCCGUUGGCGUAAUGGUGACGCGUCUCCCUCCUAAGGAGAAGACCGCCGGUUCGAGUCCCGUACGGAACG,≤ 0.5
19,GUUCCGUUGGCGUAAUGGUUACGCGUCUGCCUCCUAAGGAGAUGACUGCGGGUUCGAGUCCCGUACGGAACG,0.612
